Results taken from ChEMBL document CHEMBL1275592, “AmpN-AmpG operon is essential for expression of L1 and L2 beta-lactamases in Stenotrophomonas maltophilia” (2010).
Values after ≈ are worked out from the molar mass of the structure shown.

Experiments:
Assay type in all cases: functional
[1] = system: Stenotrophomonas maltophilia; assay: Antimicrobial activity against Stenotrophomonas maltophilia KJN2 harboring pRK-NG plasmid and ampN with xylE-Gmomega cassette insertion by agar dilution method
Outline: (§1)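 MICs were determined in triplicate by standard 2-fold serial agar dilution, following CLSI guidelines.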

[2] = system: Stenotrophomonas maltophilia; assay: Antimicrobial activity against Stenotrophomonas maltophilia KJN1 harboring ampN with xylE-Gmomega cassette insertion by agar dilution method; outline: as §1
[3] = system: Stenotrophomonas maltophilia; assay: Antimicrobial activity against Stenotrophomonas maltophilia KJ by agar dilution method; outline: as §1
[4] = system: Stenotrophomonas maltophilia; assay: Antimicrobial activity against ampN deficient Stenotrophomonas maltophilia KJ by agar dilution method; outline: as §1
[5] = system: Stenotrophomonas maltophilia; assay: Antimicrobial activity against Stenotrophomonas maltophilia KJ harboring pRK415 plasmid by agar dilution method; outline: as §1
[6] = system: Stenotrophomonas maltophilia; assay: Antimicrobial activity against ampN deficient Stenotrophomonas maltophilia KJ harboring ampG with xylE-Gmomega cassette insertion by agar dilution method; outline: as §1
[7] = system: Stenotrophomonas maltophilia; assay: Antimicrobial activity against Stenotrophomonas maltophilia KJN2 harboring pRK415 plasmid and ampN with xylE-Gmomega cassette insertion by agar dilution method; outline: as §1
[8] = system: Stenotrophomonas maltophilia; assay: Antimicrobial activity against Stenotrophomonas maltophilia KJ harboring pRK-NG plasmid by agar dilution method; outline: as §1
[9] = system: Stenotrophomonas maltophilia; assay: Antimicrobial activity against Stenotrophomonas maltophilia KJG harboring ampG with xylE-Gmomega cassette insertion by agar dilution method; outline: as §1
[10] = system: Stenotrophomonas maltophilia; assay: Antimicrobial activity against Stenotrophomonas maltophilia KJN2 harboring ampN with xylE-Gmomega cassette insertion by agar dilution method; outline: as §1
[11] = system: Stenotrophomonas maltophilia; assay: Antimicrobial activity against Stenotrophomonas maltophilia KJN2 harboring pRK-G plasmid and ampN with xylE-Gmomega cassette insertion by agar dilution method; outline: as §1
[12] = system: Stenotrophomonas maltophilia; assay: Antimicrobial activity against Stenotrophomonas maltophilia KJN2 harboring pRK-EcG plasmid and ampN with xylE-Gmomega cassette insertion by agar dilution method; outline: as §1

| SMILES | MIC [1] | MIC [2] | MIC [3] | MIC [4] | MIC [5] | MIC [6] | MIC [7] | MIC [8] | MIC [9] | MIC [10] | MIC [11] | MIC [12] |
| --- | --- | --- | --- | --- | --- | --- | --- | --- | --- | --- | --- | --- |
| C[C@H]1[C@H](NC(=O)/C(=N\OC(C)(C)C(=O)O)c2csc(N)n2)C(=O)N1S(=O)(=O)O [AZTREONAM] | > 1020 µg/mL | 32 µg/mL (≈ 73.5 µM) | > 1020 µg/mL | 32 µg/mL (≈ 73.5 µM) | > 1020 µg/mL | 16 µg/mL (≈ 36.7 µM) | 16 µg/mL (≈ 36.7 µM) | > 1020 µg/mL | 16 µg/mL (≈ 36.7 µM) | 16 µg/mL (≈ 36.7 µM) | 32 µg/mL (≈ 73.5 µM) | > 1020 µg/mL |
| CC1(C)S[C@@H]2[C@H](NC(=O)C(C(=O)O)c3ccccc3)C(=O)N2[C@H]1C(=O)O (stereo partly specified) [CARBENICILLIN] | 1020 µg/mL (≈ 2710 µM) | 8 µg/mL (≈ 21.1 µM) | 1020 µg/mL (≈ 2710 µM) | 4 µg/mL (≈ 10.6 µM) | 1020 µg/mL (≈ 2710 µM) | 2 µg/mL (≈ 5.29 µM) | 4 µg/mL (≈ 10.6 µM) | 1020 µg/mL (≈ 2710 µM) | 2 µg/mL (≈ 5.29 µM) | 2 µg/mL (≈ 5.29 µM) | 4 µg/mL (≈ 10.6 µM) | 512 µg/mL (≈ 1350 µM) |
| CO[C@@]1(NC(=O)Cc2cccs2)C(=O)N2C(C(=O)O)=C(COC(N)=O)CS[C@@H]21 [CEFOXITIN] | 1020 µg/mL (≈ 2400 µM) | 32 µg/mL (≈ 74.9 µM) | 1020 µg/mL (≈ 2400 µM) | 32 µg/mL (≈ 74.9 µM) | 1020 µg/mL (≈ 2400 µM) | 32 µg/mL (≈ 74.9 µM) | 32 µg/mL (≈ 74.9 µM) | 1020 µg/mL (≈ 2400 µM) | 32 µg/mL (≈ 74.9 µM) | 32 µg/mL (≈ 74.9 µM) | 64 µg/mL (≈ 150 µM) | 1020 µg/mL (≈ 2400 µM) |
